# Experiments:
# [1] = target: T1, 5-hydroxytryptamine receptor 1A (Homo sapiens, UniProt P08908); assay: Displacement of [3H]-Way100635 from human 5HT1A receptor expressed in stable CHO cell membranes by radioligand binding assay
# T1 sequence (P08908 whole entry): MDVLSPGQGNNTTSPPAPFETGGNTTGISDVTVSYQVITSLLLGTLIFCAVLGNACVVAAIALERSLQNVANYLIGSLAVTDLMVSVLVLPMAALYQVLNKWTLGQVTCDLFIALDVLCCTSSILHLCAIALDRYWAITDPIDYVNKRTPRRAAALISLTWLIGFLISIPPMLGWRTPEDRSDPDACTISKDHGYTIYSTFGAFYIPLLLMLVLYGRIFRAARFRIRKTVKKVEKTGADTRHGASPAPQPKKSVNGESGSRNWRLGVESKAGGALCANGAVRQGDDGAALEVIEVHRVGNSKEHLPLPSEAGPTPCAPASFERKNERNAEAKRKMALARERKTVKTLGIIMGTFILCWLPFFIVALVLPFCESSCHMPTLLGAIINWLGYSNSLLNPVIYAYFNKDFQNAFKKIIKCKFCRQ
# D(1A) dopamine receptor = D(1A) dopamine receptor (Homo sapiens, UniProt P21728); assay: Displacement of [3H]SCH23390 from human dopamine D1 receptor expressed in HEK293T cells by radioligand binding assay relative to control; format: cell-based; parameters: concentration or dose not given beside the values; conditions: concentration not given here
# D(1A) dopamine receptor, sequence (P21728 whole entry): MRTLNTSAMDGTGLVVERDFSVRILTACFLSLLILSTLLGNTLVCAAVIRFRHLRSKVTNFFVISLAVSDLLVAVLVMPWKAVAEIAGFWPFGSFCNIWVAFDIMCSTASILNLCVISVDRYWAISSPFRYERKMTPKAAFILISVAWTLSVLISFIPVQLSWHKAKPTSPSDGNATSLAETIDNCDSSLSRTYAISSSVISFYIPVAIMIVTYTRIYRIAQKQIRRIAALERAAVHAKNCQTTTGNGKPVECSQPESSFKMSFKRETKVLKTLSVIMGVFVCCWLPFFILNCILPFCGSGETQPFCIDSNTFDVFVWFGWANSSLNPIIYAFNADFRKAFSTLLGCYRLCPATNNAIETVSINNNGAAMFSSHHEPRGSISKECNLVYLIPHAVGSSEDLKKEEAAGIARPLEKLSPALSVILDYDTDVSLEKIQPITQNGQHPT
# [2] = target: T2, 5-hydroxytryptamine receptor 2C (Homo sapiens) (UniProt P28335); assay: Displacement of [3H]Mesulergine from human 5-HT2C receptor expressed in HEK293FlpIN cells by radioligand binding assay relative to control; format: cell-based; parameters: concentration or dose not given beside the values; conditions: concentration not given here
# T2 sequence (whole entry): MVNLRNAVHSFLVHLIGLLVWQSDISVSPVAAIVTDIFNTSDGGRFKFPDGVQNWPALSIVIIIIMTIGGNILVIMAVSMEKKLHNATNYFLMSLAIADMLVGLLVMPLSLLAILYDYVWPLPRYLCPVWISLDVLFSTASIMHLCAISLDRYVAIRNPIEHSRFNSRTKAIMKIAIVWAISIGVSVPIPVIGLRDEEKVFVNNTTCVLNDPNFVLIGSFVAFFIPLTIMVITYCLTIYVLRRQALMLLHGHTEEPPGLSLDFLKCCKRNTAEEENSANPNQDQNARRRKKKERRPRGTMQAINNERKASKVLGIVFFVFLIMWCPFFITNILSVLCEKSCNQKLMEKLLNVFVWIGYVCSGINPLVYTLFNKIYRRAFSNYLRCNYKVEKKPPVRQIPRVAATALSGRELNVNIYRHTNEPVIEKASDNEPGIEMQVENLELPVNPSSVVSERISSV
# D(2) dopamine receptor = D(2) dopamine receptor (Homo sapiens, UniProt P14416); assay: Displacement of [3H]N-methylspiperone from human dopamine D2 receptor expressed in stable fibroblast cells by radioligand binding assay relative to control; format: cell-based; parameters: concentration or dose not given beside the values; conditions: concentration not given here
# D(2) dopamine receptor, sequence (P14416 whole entry): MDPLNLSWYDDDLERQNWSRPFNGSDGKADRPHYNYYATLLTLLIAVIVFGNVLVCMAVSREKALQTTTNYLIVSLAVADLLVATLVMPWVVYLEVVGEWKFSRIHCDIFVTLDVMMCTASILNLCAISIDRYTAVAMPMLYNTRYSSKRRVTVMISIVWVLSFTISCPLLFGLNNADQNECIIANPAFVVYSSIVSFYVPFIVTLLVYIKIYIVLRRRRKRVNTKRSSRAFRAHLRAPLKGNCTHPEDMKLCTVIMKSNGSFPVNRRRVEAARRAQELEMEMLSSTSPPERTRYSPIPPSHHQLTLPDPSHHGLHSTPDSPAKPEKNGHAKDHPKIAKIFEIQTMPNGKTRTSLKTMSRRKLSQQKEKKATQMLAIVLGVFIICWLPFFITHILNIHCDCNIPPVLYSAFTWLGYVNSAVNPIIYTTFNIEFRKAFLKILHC
# MDA-MB-231 [3] = assay: Cytotoxicity against human MDA-MB-231 cells assessed as reduction in cell viability after 24 hrs by MTT assay; format: functional, cell-based; conditions: MDA-MB-231, 24 h
# How it was run: (§1)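 Cells exposed to compounds; viability read at 24, 48 and 72 h. Every experiment run in triplicate.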
# [4] = target: T3, 5-hydroxytryptamine receptor 7 (Homo sapiens, UniProt P34969); assay: Displacement of [3H]LSD from human 5-HT7A receptor expressed in HEK cells by radioligand binding assay; format: cell-based
# [5] = target: 5-hydroxytryptamine receptor 6 (Homo sapiens, UniProt P50406); assay: Displacement of [3H]LSD from human 5-HT6 receptor expressed in HEK cells by radioligand binding assay relative to control; format: cell-based; parameters: concentration or dose not given beside the values; conditions: concentration not given here
# 5-hydroxytryptamine receptor 6, sequence (P50406 whole entry): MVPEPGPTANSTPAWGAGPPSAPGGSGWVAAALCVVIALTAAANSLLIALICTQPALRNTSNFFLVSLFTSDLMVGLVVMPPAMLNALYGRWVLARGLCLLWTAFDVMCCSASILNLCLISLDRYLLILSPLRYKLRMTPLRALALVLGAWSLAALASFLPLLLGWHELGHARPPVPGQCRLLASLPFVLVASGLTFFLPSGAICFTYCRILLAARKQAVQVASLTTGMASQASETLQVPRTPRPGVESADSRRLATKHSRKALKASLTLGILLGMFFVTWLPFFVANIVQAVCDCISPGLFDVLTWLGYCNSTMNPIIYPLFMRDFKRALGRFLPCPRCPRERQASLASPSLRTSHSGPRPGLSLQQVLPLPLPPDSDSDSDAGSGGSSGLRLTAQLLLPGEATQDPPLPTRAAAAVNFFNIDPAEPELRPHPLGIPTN
# [6] = target: T4, 5-hydroxytryptamine receptor 1D (Homo sapiens, UniProt P28221); assay: Displacement of [3H]5-CT from human 5-HT1D receptor expressed in HEK293T cells by radioligand binding assay; format: cell-based
# T4 sequence (P28221 whole entry): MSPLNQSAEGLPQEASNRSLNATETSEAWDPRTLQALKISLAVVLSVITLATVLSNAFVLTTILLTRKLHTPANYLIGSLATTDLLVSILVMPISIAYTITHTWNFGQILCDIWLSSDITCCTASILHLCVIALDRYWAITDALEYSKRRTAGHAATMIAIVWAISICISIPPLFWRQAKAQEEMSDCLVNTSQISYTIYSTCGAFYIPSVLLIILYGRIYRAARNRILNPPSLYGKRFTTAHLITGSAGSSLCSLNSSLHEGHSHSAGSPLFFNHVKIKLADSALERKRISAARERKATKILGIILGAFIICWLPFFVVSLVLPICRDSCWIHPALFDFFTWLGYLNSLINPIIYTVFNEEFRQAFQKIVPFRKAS
# [7] = target: T3, 5-hydroxytryptamine receptor 7; assay: Displacement of [3H]LSD from human 5-HT7A receptor expressed in HEK cells by radioligand binding assay relative to control; format: cell-based
# MDA-MB-231 [8] = assay: Cytotoxicity against human MDA-MB-231 cells assessed as reduction in cell viability after 72 hrs by MTT assay; format: functional, cell-based; conditions: MDA-MB-231, 72 h; how it was run: as §1
# [9] = target: 5-hydroxytryptamine receptor 2B (Homo sapiens, UniProt P41595); assay: Displacement of [3H]LSD from human 5-HT2B receptor expressed in HEK cells by radioligand binding assay; format: cell-based
# 5-hydroxytryptamine receptor 2B, sequence (P41595 whole entry): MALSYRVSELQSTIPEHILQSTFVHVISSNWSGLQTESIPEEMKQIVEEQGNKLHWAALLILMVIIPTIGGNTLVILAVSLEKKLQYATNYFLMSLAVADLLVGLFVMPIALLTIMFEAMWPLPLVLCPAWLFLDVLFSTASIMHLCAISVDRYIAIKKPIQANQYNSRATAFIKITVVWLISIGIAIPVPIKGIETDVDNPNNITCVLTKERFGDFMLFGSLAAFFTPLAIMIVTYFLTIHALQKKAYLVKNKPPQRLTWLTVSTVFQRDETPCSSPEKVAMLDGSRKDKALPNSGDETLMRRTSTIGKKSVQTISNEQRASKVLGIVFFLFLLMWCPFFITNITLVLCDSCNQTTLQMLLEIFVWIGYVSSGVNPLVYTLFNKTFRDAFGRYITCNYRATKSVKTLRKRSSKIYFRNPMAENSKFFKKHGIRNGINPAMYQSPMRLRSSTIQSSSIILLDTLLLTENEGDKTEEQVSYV
# [10] = target: T5, 5-hydroxytryptamine receptor 2A (Homo sapiens, UniProt P28223); assay: Displacement of [3H]Ketanserin from 5-HT2A receptor (unknown origin) by radioligand binding assay
# T5 sequence (P28223 whole entry): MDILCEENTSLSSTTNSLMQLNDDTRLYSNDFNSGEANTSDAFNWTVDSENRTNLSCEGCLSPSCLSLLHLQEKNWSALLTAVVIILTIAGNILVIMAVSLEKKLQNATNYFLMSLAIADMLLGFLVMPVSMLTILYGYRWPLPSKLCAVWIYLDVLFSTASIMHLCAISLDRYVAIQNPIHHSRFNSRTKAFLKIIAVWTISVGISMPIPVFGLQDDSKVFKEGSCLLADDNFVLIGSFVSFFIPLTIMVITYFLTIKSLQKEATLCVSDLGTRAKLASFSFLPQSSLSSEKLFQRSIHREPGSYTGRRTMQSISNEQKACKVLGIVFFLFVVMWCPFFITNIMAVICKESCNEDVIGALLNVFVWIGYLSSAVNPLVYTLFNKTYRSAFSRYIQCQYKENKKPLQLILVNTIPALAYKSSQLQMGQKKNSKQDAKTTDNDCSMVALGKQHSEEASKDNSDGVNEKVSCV
# [11] = system: Lewis lung carcinoma cell line; assay: Cytotoxicity against mouse LLC cells harboring […] assessed as reduction in cell viability after 48 hrs by MTT assay; format: functional, cell-based; how it was run: as §1
# MDA-MB-231 [12] = assay: Cytotoxicity against human MDA-MB-231 cells assessed as reduction in cell viability after 48 hrs by MTT assay; format: functional, cell-based; conditions: MDA-MB-231, 48 h; how it was run: as §1
# [13] = target: T6, D(4) dopamine receptor (Homo sapiens) (UniProt P21917); assay: Displacement of [3H]N-methylspiperone from human dopamine D4 receptor by radioligand binding assay relative to control; parameters: concentration or dose not given beside the values; conditions: concentration not given here
# T6 sequence (whole entry): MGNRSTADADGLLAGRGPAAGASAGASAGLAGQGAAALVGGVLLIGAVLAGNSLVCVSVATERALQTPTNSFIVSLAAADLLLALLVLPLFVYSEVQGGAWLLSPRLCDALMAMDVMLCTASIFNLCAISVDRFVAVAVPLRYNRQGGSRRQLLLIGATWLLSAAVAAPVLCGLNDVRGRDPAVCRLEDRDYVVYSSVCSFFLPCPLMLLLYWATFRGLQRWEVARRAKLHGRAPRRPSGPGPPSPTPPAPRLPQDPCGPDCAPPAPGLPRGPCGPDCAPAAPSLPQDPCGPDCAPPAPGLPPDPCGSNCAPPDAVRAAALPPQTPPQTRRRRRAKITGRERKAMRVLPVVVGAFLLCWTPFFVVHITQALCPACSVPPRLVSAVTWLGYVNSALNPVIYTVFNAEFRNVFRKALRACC
# [14] = target: Sodium-dependent serotonin transporter (Homo sapiens, UniProt P31645); assay: Displacement of [3H]Citalopram from human SERT expressed in HEK cells by radioligand binding assay relative to control; format: cell-based
# Sodium-dependent serotonin transporter, sequence (P31645 whole entry): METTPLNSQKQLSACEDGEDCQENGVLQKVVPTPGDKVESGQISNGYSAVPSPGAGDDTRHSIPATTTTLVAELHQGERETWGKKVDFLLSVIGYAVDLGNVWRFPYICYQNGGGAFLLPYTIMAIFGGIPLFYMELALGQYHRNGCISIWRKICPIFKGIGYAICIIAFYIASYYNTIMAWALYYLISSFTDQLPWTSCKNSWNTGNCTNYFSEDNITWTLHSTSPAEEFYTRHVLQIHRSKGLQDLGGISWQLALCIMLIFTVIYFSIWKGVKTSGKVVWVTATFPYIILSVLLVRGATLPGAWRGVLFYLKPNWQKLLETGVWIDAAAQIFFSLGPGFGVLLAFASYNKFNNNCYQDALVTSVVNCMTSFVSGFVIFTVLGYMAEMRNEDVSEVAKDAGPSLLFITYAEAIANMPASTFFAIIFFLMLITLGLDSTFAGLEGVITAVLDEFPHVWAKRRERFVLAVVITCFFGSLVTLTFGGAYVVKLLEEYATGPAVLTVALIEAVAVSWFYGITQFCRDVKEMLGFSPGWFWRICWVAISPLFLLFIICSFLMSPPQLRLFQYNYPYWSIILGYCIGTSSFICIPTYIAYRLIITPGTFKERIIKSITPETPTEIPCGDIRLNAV
# D(1B) dopamine receptor = D(1B) dopamine receptor (Homo sapiens, UniProt P21918); assay: Displacement of [3H]SCH23390 from human dopamine D5 receptor expressed in HEK293T cells by radioligand binding assay; format: cell-based
# Mu-type opioid receptor = Mu-type opioid receptor (Homo sapiens, UniProt P35372); assay: Displacement of [3H]DAMGO from human MOR expressed in HEK cells by radioligand binding assay relative to control; format: cell-based; parameters: concentration or dose not given beside the values; conditions: concentration not given here
# Mu-type opioid receptor, sequence (P35372 whole entry): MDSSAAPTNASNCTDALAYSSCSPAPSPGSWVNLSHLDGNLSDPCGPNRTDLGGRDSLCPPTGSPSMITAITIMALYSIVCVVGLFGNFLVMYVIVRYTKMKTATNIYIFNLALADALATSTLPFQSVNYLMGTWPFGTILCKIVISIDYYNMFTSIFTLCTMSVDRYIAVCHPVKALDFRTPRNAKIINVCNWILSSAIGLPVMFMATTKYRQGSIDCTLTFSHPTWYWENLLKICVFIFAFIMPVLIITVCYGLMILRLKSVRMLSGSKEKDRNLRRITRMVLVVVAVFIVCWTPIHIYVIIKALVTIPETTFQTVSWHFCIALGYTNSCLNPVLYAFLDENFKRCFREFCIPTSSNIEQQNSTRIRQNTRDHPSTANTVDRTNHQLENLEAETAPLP
# [15] = target: T4, 5-hydroxytryptamine receptor 1D; assay: Displacement of [3H]5-CT from human 5-HT1D receptor expressed in HEK293T cells by radioligand binding assay relative to control; format: cell-based; parameters: concentration or dose not given beside the values; conditions: concentration not given here
# [16] = target: Sodium-dependent noradrenaline transporter (Homo sapiens, UniProt P23975); assay: Displacement of [3H]Nisoxetine from human NET expressed in HEK cells by radioligand binding assay; format: cell-based
# Sodium-dependent noradrenaline transporter, sequence (P23975 whole entry): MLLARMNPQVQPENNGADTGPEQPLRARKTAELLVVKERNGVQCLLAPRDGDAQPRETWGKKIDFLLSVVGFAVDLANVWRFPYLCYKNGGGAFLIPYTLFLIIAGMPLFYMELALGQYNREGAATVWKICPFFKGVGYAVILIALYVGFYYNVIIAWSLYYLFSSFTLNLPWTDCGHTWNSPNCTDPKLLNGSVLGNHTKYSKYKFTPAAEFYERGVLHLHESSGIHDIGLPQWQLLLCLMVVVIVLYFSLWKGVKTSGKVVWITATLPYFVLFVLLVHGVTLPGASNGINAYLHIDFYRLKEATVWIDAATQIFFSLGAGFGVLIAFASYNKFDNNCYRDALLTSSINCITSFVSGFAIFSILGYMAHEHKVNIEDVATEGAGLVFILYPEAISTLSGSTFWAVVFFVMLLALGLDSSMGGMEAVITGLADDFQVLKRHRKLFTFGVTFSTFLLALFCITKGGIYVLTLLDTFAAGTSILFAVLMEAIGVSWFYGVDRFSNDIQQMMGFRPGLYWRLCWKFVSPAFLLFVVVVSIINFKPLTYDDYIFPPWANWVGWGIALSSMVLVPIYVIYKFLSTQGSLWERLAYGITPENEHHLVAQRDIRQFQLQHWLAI
# [17] = target: T5, 5-hydroxytryptamine receptor 2A; assay: Displacement of [3H]Ketanserin from 5-HT2A receptor (unknown origin) by radioligand binding assay relative to control; parameters: concentration or dose not given beside the values; conditions: concentration not given here
# Histamine H2 receptor = Histamine H2 receptor (Homo sapiens, UniProt P25021); assay: Displacement of [3H]Cimetidine from human H2 receptor expressed in HEK cells by radioligand binding assay; format: cell-based
# Histamine H2 receptor, sequence (P25021 whole entry): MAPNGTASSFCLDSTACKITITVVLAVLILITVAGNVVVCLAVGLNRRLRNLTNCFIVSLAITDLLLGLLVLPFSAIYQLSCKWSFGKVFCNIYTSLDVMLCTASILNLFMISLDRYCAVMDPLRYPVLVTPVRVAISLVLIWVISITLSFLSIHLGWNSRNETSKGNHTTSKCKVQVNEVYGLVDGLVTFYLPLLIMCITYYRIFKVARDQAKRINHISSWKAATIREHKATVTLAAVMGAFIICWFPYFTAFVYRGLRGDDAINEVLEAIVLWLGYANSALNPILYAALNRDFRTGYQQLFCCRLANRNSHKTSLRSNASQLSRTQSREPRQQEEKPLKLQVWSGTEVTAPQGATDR
Structure (SMILES),Ki [1] [nM],inhibition (D(1A) dopamine receptor) [%],inhibition [2] [%],inhibition (D(2) dopamine receptor) [%],IC50 (MDA-MB-231 [3]) [nM],Ki [4] [nM],inhibition [5] [%],Ki ([6]; read-out: Ki) [nM],inhibition (INH) [7] [%],IC50 (MDA-MB-231 [8]) [nM],Ki ([9]; read-out: Ki) [nM],Ki [10] [nM],IC50 [11] [nM],IC50 (MDA-MB-231 [12]) [nM],inhibition [13] [%],inhibition (INH) [14] [%],Ki (D(1B) dopamine receptor) [nM],inhibition (Mu-type opioid receptor) [%],inhibition [15] [%],inhibition [17] [%],other results
COc1ccc(N(CCCCN2CCC(O)(c3ccc(Cl)c(C(F)(F)F)c3)CC2)c2ccc(OC)cc2)cc1,10000,56.6,72.6,60,8100,949,50,10000,55.2,5400 to 7100,729,900,4000,7100,73,94,623,76.8,78.8,94.1,Ki [16]: 1440 nM; Ki (Histamine H2 receptor): Not Active
OC1(c2ccc(Cl)c(C(F)(F)F)c2)CCN(CCCCN(c2ccc(F)cc2)c2ccc(F)cc2)CC1,1090,77.9,77.5,65.8,11300,812,68,1070,57.1,9200,509,6060,10600,11500,86.1,72.7,744,61.5,70.6,92.6,Ki [16]: 458 nM; Ki (Histamine H2 receptor): Not Active
OC1(c2ccc(Cl)c(C(F)(F)F)c2)CCN(CCCC(c2ccc(F)cc2)c2ccc(F)cc2)CC1 [PENFLURIDOL],356,96.5,95.3,71.5,6100,280,96,3560,98.4,5100,184,361,4200,5000,77.6,92.7,125,87,91.3,95.2,Ki [16]: 588 nM
OC1(c2ccc(Cl)c(C(F)(F)F)c2)CCN(CCCCCc2ccc(F)cc2)CC1,901,,57.7,81.8,19400,1120,24.7,4430,75.9,9800,,889,11900,11900,89.2,,,86.2,50,68.5,Ki [9]: Not Active; Ki (Histamine H2 receptor; read-out: Ki): 401 nM
OC1(c2ccc(Cl)c(C(F)(F)F)c2)CCN(CCCC(c2ccccc2)c2ccccc2)CC1,481,97.2,82.9,100,9300,326,72.8,628,82.1,8400,374,1000,6600,8700,98.9,83.7,121,90.3,83.3,94.3,Ki [16]: 518 nM; Ki (Histamine H2 receptor; read-out: Ki): 278 nM
OC1(c2ccc(Cl)c(C(F)(F)F)c2)CCN(CCCCC(c2ccc(F)cc2)c2ccc(F)cc2)CC1,1390,92.6,89,99.2,5300,969,80,844,84.9,4800,423,1000,4100,5700,96.9,92.5,529,89,79.3,96.3,Ki [16]: 77 nM; Ki (Histamine H2 receptor; read-out: Ki): 546 nM
OC1(c2ccc(Cl)c(C(F)(F)F)c2)CCN(CCCC=C(c2ccc(F)cc2)c2ccc(F)cc2)CC1,1360,,77.2,87.3,23900,10000,54.4,,78.8,9600,2200,1100,12000,14900,87.8,,,90.6,,91.5,Ki [6]: Not Active; Ki (Histamine H2 receptor; read-out: Ki): 526 nM
OC1(c2ccc(Cl)c(C(F)(F)F)c2)CCN(CCCN(c2ccc(F)cc2)c2ccc(F)cc2)CC1,1260,96.8,86.7,66.4,6700,1570,86.4,752,85.9,3500,177,164,5700,5000,76.5,82.5,437,97.4,80.7,94.6,Ki [16]: 902 nM; Ki (Histamine H2 receptor; read-out: Ki): 252 nM
